From ChEMBL document CHEMBL1148018, “Discovery and SAR development of thienopyridones: a class of small molecule AMPK activators” (Bioorg Med Chem Lett, 2007)
The source made the active and inactive calls. The calls are words filed in the database; no cut-off is given here.

Test system: not listed separately
Assay: (§1) Activation of AMPK in rat liver assessed as SAMS peptide phosphorylation
Format: functional, tissue-based
Summary of the method: (§2)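 Kinase activity is read as phosphorylation of the SAMS peptide substrate. Substrate concentration is 20 in standard assays and 100 in additivity assays.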
In the case of `N#Cc1c(O)c2c(-c3ccc4c(c3)OCO4)csc2[nH]c1=O`, the EC50 is reported as 20 µM.
For `C=CCc1ccc(-c2csc3[nH]c(=O)c(C#N)c(O)c23)cc1`, the EC50 was 40 µM.
`N#Cc1c(O)c2c(-c3ccc(O)cc3)c(Cl)sc2[nH]c1=O` showed an EC50 of 2 µM.
For `N#Cc1c(O)c2c(-c3ccc(Br)cc3)csc2[nH]c1=O`, the EC50 was 72 µM.
In the case of `COc1cccc(-c2c(O)c3c(-c4ccccc4)csc3[nH]c2=O)c1`, the EC50 is reported as 180 µM.
Work on `N#Cc1c(O)c2c(-c3ccc(O)cc3)csc2[nH]c1=O` yielded an EC50 of 20 µM.
With `COC(=O)c1ccc(-c2csc3[nH]c(=O)c(C#N)c(O)c23)cc1` the EC50 was 55 µM.
Work on `N#Cc1c(O)c2c(-c3ccc(Cl)cc3)csc2[nH]c1=O` yielded an EC50 of 81 µM.
For `N#Cc1c(O)c2c(-c3ccccc3)c(Br)sc2[nH]c1=O`, the EC50 was 5.8 µM.
Work on `COC(=O)c1c(O)c2c(-c3ccccc3)csc2[nH]c1=O` yielded an EC50 of 175 µM.
With `O=c1[nH]c2scc(-c3ccccc3)c2c(O)c1-c1cccs1` the EC50 was 183 µM.
`N#Cc1c(O)c2c(-c3ccc(F)cc3)csc2[nH]c1=O` gave an EC50 of 84 µM.
`N#Cc1c(O)c2c(-c3ccc(F)cc3)c(Br)sc2[nH]c1=O` gave an EC50 of 10 µM.
Compound `O=c1[nH]c2scc(-c3ccccc3)c2c(O)c1Cl` has an EC50 of 88 µM.
In the case of `N#Cc1c(O)c2c(-c3cccc(O)c3)csc2[nH]c1=O`, the EC50 is reported as 38 µM.
With `N#Cc1c(O)c2c(-c3ccccc3)c(Cl)sc2[nH]c1=O` the EC50 was 3.7 µM.
With `N#Cc1c(O)c2c(-c3ccccc3)csc2[nH]c1=O` the EC50 was 38 µM.
`COCOc1ccc(-c2csc3[nH]c(=O)c(C#N)c(O)c23)cc1` showed an EC50 of 8 µM.

Species: Rattus norvegicus
Assay: as §1
Format: functional, tissue-based
Summary of the method: as §2
For `N#Cc1c(O)c2c(-c3ccccc3)c(-c3ccccc3O)sc2[nH]c1=O`, the Activity was “inactive”.
In the case of `Cn1c(=O)c(C#N)c(O)c2c(-c3ccc(Cl)cc3)csc21`, the Activity is reported as “inactive”.
In the case of `O=c1[nH]c2scc(-c3ccccc3)c2c(O)c1-c1ccccc1`, the Activity is reported as “inactive”.
With `CN(C)c1c(O)c2c(-c3ccccc3)csc2[nH]c1=O` the Activity was “inactive”.
For `O=c1cc(O)c2c(-c3ccccc3)csc2[nH]1`, the Activity was “inactive”.
For `N#Cc1c(O)c2c(-c3ccccc3)c([N+](=O)[O-])sc2[nH]c1=O`, the Activity was “inactive”.
In the case of `Cn1c(=O)c(C#N)c(O)c2c(-c3ccc(Br)cc3)c(F)sc21`, the Activity is reported as “inactive”.
With `Cn1c(=O)c(C#N)c(O)c2c(-c3ccccc3)csc21` the Activity was “inactive”.
For `Cn1c(=O)c(C#N)c(N)c2c(-c3ccc(Br)cc3)csc21`, the Activity was “inactive”.
For `COc1c(C#N)c(=O)[nH]c2scc(-c3ccccc3)c12`, the Activity was “inactive”.
